{"source": "ChEMBL document CHEMBL3817796", "about": "“Discovery of Novel 15-Lipoxygenase Activators To Shift the Human Arachidonic Acid Metabolic Network toward Inflammation Resolution” (J Med Chem, 2016)", "target": "T1, Polyunsaturated fatty acid 5-lipoxygenase (Homo sapiens) (UniProt P09917)", "T1 sequence (whole entry)": "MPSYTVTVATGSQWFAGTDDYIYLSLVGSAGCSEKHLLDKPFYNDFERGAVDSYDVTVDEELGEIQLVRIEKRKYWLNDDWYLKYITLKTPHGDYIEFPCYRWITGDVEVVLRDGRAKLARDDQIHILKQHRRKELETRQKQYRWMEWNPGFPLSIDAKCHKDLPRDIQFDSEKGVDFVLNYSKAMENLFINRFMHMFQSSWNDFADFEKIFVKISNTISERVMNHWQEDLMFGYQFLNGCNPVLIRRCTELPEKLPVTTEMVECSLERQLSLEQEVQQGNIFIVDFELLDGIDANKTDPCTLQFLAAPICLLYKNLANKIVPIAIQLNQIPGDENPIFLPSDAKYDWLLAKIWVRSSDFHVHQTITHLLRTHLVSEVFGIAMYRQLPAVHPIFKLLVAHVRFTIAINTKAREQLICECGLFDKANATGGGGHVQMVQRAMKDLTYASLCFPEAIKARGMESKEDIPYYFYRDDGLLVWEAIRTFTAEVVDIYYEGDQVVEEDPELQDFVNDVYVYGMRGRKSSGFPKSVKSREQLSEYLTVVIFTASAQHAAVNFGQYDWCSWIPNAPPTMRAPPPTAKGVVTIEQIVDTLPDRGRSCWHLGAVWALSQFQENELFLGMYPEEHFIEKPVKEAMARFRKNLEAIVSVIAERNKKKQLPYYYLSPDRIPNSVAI", "assay": "Activation of human 5-LOX assessed as H2DCFDA oxidation at 100 uM using arachidonic acid substrate incubated for 5 mins by fluorescence assay", "method_in_brief": "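Human 5-LOX activity followed as AA-driven oxidation of H2DCFDA to fluorescent dichlorofluorescein (ex 500/em 520 nm), recorded for 5 min. Compound handled as in the 15-LOX assay.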"}
{"smiles": "CN1CCN(CC(=O)N2N=C3/C(=C/c4ccccc4)CCCC3C2c2ccccc2)CC1", "note": "(stereo unspecified)", "values": [{"measurement": "Activity", "value": "< 5", "unit": "%"}]}
